Converted amounts (≈) assume the structure as drawn. *1 amine or outer side, *2 acyl side, *3 side chain or, on linkers, in order; H or OH if unused. Where a SMILES comes first, the peptide text is derived from it. Bridges are numbered along the chain shown (N, C = ends). [ ]: non-standard residue; d: D form. The star is where a group is joined. hTyr(3S-OH,4S-OH,3'-OSO3H) = N[C@H](C(=O)O)[C@H](O)[C@@H](O)c1ccc(O)c(OS(=O)(=O)O)c1; pTerphenylCO(4''-OnC5H11) = CCCCCOc1ccc(-c2ccc(-c3ccc(C(=O)*)cc3)cc2)cc1; Orn(4R-OH,5R-OH) = O=C([C@H](C[C@@H](O)[C@@H](O)N[*:3])N[*:1])[*:2]; hTyr(3S-OH,4S-OH) = N[C@H](C(=O)O)[C@H](O)[C@@H](O)c1ccc(O)cc1; Pro(3S-OH,4S-Me) = C[C@H]1CN[C@H](C(=O)O)[C@H]1O; X1 = CCCCCOc1ccc(-c2cc(-c3ccc(C(=O)*)cc3)no2)cc1; Gln(3R-OH) = NC(=O)C[C@@H](O)[C@H](N)C(=O)O; Hyp = O=C(O)[C@@H]1C[C@@H](O)CN1

For data set [1], the system named is Candida. In words: Antifungal activity against Candida sp. Type of data set: functional.
The test system of data set [2] is Aspergillus fumigatus. Kind of data set: Antifungal activity against Aspergillus fumigatus. In kind it is functional.
The subject of data set [3] is Aspergillus flavus. In words: Antifungal activity against Aspergillus flavus. Type of data set: functional.
Data set [4] is described as follows: Total body clearance in F344 rat at 5 mg/kg, iv administered as single bolus dose. The arrangement: dose 5 mg/kg, route intravenous. The following applies: in vivo. Type of data set: ADME, organism-based. In a few lines: (§1)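 F344 males, 10 to 11 weeks old and 223.6 to 243.8 g, got a single 5 mg/kg iv dose of [14C]anidulafungin over about 5 min. Plasma and tissues were collected predose and at 0.083 to 72 h, n = 3 per time point. Parent drug was quantified by HPLC-UV, with LLOQ/ULOQ of 20/5,120 ng/ml in plasma and 220/56,320 ng/g in tissue. Noncompartmental parameters came from a composite mean concentration-time profile.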

The nature of data set [5]: Volume of distribution in F344 rat at 5 mg/kg, iv administered as single bolus dose. In kind it is ADME, organism-based. Set-up: dose 5 mg/kg, route intravenous. The conditions noted are these: in vivo. In a few lines:
as §1

Data set [6] is described as follows: Ratio of AUC in rat lung to AUC in rat plasma at 1 mg/kg, iv. Type of data set: ADME, organism-based. Set-up: dose 1 mg/kg, route intravenous. The following applies: lung and plasma, read-out: Ratio AUC.
A short description of data set [7]: Ratio of AUC in rat kidney to AUC in rat plasma at 1 mg/kg, iv. In kind it is ADME, organism-based. Set-up: dose 1 mg/kg, route intravenous. The following applies: kidney and plasma, read-out: Ratio AUC.
Data set [8] in a line: Ratio of AUC in rat liver to AUC in rat plasma at 1 mg/kg, iv. In kind it is ADME, organism-based. The arrangement: dose 1 mg/kg, route intravenous. The following applies: liver and plasma, read-out: Ratio AUC.
A short description of data set [9]: Ratio of AUC (0 to infinity) in F344 rat liver to AUC (0 to infinity) in F344 rat plasma at 5 mg/kg, iv administered as single bolus dose. The conditions noted are these: liver and plasma. In kind it is ADME, organism-based. The arrangement: dose 5 mg/kg, route intravenous. The procedure, abridged: (§2)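 Male F344 rats, 10–11 weeks old, 223.6–243.8 g, given a single IV dose of [¹⁴C]-labelled drug over about 5 min. Tissue and plasma sampled predose and at 0.083–72 h, n = 3 per time point. Parent drug measured by HPLC-UV; tissue LLOQ 220 ng/g, plasma LLOQ 20 ng/ml. AUC0-∞ by noncompartmental analysis of the composite mean profile; ratio is tissue AUC over plasma AUC.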

Data set [10] can be described thus: Ratio of AUC (0 to infinity) in F344 rat lung to AUC (0 to infinity) in F344 rat plasma at 5 mg/kg, iv administered as single bolus dose. The following applies: lung and plasma. In kind it is ADME, organism-based. The arrangement: dose 5 mg/kg, route intravenous. In a few lines:
as §2

The nature of data set [11]: Ratio of AUC (0 to infinity) in F344 rat kidney to AUC (0 to infinity) in F344 rat plasma at 5 mg/kg, iv administered as single bolus dose. The following applies: kidney and plasma. Set-up: dose 5 mg/kg, route intravenous. In kind it is ADME, organism-based. The procedure, abridged: as §2

Usually MIC90 stands for the lowest concentration that inhibits either 90% of growth or 90% of the strains tested, depending on the study. A higher MIC90 goes with lower susceptibility. Usually clearance stands for a measure of how efficiently the substance is removed, as volume per time. Lower therefore signals inefficient removal. One may read the Vd as a proportionality between amount in the body and measured concentration, not a real space. A higher Vd goes with wide distribution into tissue. `CCCCCOc1ccc(-c2ccc(-c3ccc(C(=O)N[C@H]4C[C@@H](O)[C@@H](O)NC(=O)[C@@H]5[C@@H](O)[C@@H](C)CN5C(=O)[C@H]([C@@H](C)O)NC(=O)[C@H]([C@H](O)[C@@H](O)c5ccc(O)cc5)NC(=O)[C@@H]5C[C@@H](O)CN5C(=O)[C@H]([C@@H](C)O)NC4=O)cc3)cc2)cc1` [ANIDULAFUNGIN] ({pTerphenylCO(4''-OnC5H11)}-[Orn(4R-OH,5R-OH)]T[Hyp][hTyr(3S-OH,4S-OH)]T[Pro(3S-OH,4S-Me)]; lactam 1-C): the MIC90 in data set [1] was 0.06 µg/mL (≈ 0.0526 µM); in [2], 0.03 µg/mL (≈ 0.0263 µM); in data set [3] it was 0.08 µg/mL (≈ 0.0702 µM). The compound also showed a clearance in data set [4] of 1.4 mL/min/kg. The Vd in [5] came to 2.2 L/kg.
`CCCCCOc1ccc(-c2cc(-c3ccc(C(=O)N[C@H]4C[C@@H](O)[C@@H](O)NC(=O)[C@@H]5[C@@H](O)[C@@H](C)CN5C(=O)[C@H]([C@H](O)CC(N)=O)NC(=O)[C@H]([C@H](O)[C@@H](O)c5ccc(O)c(OS(=O)(=O)O)c5)NC(=O)[C@@H]5C[C@@H](O)CN5C(=O)[C@H]([C@@H](C)O)NC4=O)cc3)no2)cc1` [MICAFUNGIN] (X1-[Orn(4R-OH,5R-OH)]T[Hyp][hTyr(3S-OH,4S-OH,3'-OSO3H)][Gln(3R-OH)][Pro(3S-OH,4S-Me)]; lactam 1-C): the Kp was 3.6 in data set [6], 3.2 in data set [7] and 7.8 in data set [8].
For `CC[C@H](C)C[C@H](C)CCCCCCCCC(=O)N[C@H]1C[C@@H](O)[C@@H](NCCN)NC(=O)[C@@H]2[C@@H](O)CCN2C(=O)[C@H]([C@H](O)CCN)NC(=O)[C@H]([C@H](O)[C@@H](O)c2ccc(O)cc2)NC(=O)[C@@H]2C[C@@H](O)CN2C(=O)[C@H]([C@@H](C)O)NC1=O` [CASPOFUNGIN], the figures for the Kp in data set [9], in data set [10] and in data set [11] were 12.4, 10.4 and 10.7, respectively.

The record behind these values is ChEMBL document CHEMBL1275442, “Pharmacokinetics and tissue distribution of anidulafungin in rats” (Antimicrob Agents Chemother, 2008).
